Measured values from ChEMBL document CHEMBL3627606, “Development of Novel, CNS Penetrant Positive Allosteric Modulators for the Metabotropic Glutamate Receptor Subtype 1 (mGlu1), Based on an N-(3-Chloro-4-(1,3-dioxoisoindolin-2-yl)phenyl)-3-methylfuran-2-carboxamide Scaffold, That Potentiate Wild Type and Mutant mGlu1 Receptors Found in …” (J Med Chem, 2015).
One block for each molecule: values may come before it.

Key:
Hippocampus = experiment: Toxic epileptiform activity in C57BL/6 mouse CA3 region of hippocampus assessed as frequency of spike activity at 50 uM by electrophysiolgy method (reference value: 0.94 +/- 0.06 Hz); format: toxicity, tissue-based
Summary of the method: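 Mouse hippocampal slices with extracellular recording from the CA3 pyramidal cell body layer. Compound (10 μM) or DHPG (50 μM) was bath-applied, and the frequency of spontaneous spikes was compared with baseline. n = 6 per agent, paired t test.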

Plasma [1] = experiment: Drug level in human plasma treated with N-(3-chloro-4-(5-chloro-1,3-dioxoisoindolin-2-yl)phenyl)-3-methylfuran-2-carboxamide at 10 uM after 4 hrs by mass spectrometry; format: ADME, cell-free
Summary of the method: (§1)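 Compound incubated at 10 μM in rat or human plasma at 37 °C. Samples taken at 0 and 4 h were analysed by mass spectrometry for parent and metabolites.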

Plasma [2] = experiment: Drug level in rat plasma treated with N-(3-chloro-4-(5-chloro-1,3-dioxoisoindolin-2-yl)phenyl)-3-methylfuran-2-carboxamide at 10 uM after 4 hrs by mass spectrometry; format: ADME, cell-free; summary of the method: as §1
Mus musculus [3] = experiment: Toxicity in C57BL/6 mouse assessed as seizure activity at 1 mg/kg, ip administered as single dose measured after 5 mins; format: organism-based; details: in vivo
Summary of the method: (§2)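 Male C57Bl/6 mice (25−30 g) dosed ip in 10% Tween 80 at 10 mL/kg: the mGlu5 ago-PAM at 1 or 3 mg/kg, the mGlu1 PAMs at 100 mg/kg. Behaviour was monitored continuously for 3 h and scored on a modified Racine scale (0−5).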

Mus musculus [4] = experiment: Toxicity in C57BL/6 mouse assessed as seizure activity at 1 or 3 mg/kg, ip administered as single dose measured after 5 mins; details: in vivo
[5] = target: Metabotropic glutamate receptor 3 (Homo sapiens) (UniProt Q14832); experiment: Positive allosteric modulation of mGlu3 receptor (unknown origin) assessed as potentiation of glutamate-induced response by cell-based assay
Summary of the method: (§3)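 Selectivity counterscreen at the other mGlu subtypes using the standard fold-shift paradigm. Compound was tested at 10 μM against the glutamate concentration-response curve, and the shift of that curve was read.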

[6] = Half life in Sprague-Dawley rat at 0.2 mg/kg, iv by LC-MS/MS analysis; details: in vivo
[7] = Drug concentration in Sprague-Dawley rat brain at 0.2 mg/kg, iv after 0.25 hrs by LC-MS/MS analysis; details: read-out: Drug uptake
[8] = target: T1, Metabotropic glutamate receptor 1 (Homo sapiens, UniProt Q13255); experiment: Agonist activity at human mGlu1 receptor in HEK293 cells assessed as calcium mobilization at 10 uM by Fluo-4AM dye based fluorescence analysis; format: functional, cell-based
Target sequence in this assay (Q13255 19-1194 limits assumed): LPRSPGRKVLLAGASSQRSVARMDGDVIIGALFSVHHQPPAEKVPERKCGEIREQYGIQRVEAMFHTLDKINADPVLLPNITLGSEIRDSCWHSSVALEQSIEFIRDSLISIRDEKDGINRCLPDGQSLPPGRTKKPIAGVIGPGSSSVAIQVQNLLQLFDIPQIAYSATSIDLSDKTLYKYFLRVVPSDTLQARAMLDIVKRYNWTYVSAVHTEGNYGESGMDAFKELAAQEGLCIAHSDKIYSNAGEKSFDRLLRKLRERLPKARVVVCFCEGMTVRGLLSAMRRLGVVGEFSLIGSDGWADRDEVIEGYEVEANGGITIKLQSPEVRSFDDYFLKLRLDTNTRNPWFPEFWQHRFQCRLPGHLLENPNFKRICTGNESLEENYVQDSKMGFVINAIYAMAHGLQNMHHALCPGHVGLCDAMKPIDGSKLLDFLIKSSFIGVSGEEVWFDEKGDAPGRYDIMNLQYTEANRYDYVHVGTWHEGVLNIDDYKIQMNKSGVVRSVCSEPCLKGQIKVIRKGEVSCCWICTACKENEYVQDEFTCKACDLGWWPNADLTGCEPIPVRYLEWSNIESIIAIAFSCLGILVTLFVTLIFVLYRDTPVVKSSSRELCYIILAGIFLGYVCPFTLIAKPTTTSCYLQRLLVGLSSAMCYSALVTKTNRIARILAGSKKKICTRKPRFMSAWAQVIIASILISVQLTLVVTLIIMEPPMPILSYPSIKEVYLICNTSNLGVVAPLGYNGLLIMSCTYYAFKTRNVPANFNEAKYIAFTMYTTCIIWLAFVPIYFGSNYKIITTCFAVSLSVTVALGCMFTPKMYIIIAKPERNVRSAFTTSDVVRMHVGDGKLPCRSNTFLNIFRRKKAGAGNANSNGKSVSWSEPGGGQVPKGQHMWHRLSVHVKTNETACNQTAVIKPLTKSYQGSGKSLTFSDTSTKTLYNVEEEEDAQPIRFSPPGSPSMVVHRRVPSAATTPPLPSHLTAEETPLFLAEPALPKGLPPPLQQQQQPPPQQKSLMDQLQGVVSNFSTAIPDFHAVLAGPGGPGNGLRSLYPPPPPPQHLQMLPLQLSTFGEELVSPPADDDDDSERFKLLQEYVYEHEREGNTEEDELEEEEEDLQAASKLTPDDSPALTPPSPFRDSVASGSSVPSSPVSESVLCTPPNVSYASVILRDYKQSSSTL

[9] = target: T1, Metabotropic glutamate receptor 1; experiment: Positive allosteric modulation of human mGlu1 receptor in HEK293 cells assessed as potentiation of glutamate-induced calcium mobiliztion by Fluo-4AM dye based fluorescence analysis; format: functional, cell-based; details: read-out: EC50
[10] = target: Metabotropic glutamate receptor 5 (Homo sapiens) (UniProt P41594); experiment: Positive allosteric modulation of mGlu5 receptor (unknown origin) assessed as potentiation of glutamate-induced response by cell-based assay; summary of the method: as §3
Mus musculus [11] = experiment: Toxicity in C57BL/6 mouse assessed as seizure activity at 100 mg/kg, ip administered as single dose measured for 3 hrs; format: organism-based; details: in vivo; summary of the method: as §2
[12] = target: T1, Metabotropic glutamate receptor 1; experiment: Positive allosteric modulation of human mGlu1 receptor in HEK293 cells assessed as potentiation of glutamate-induced calcium mobiliztion by Fluo-4AM dye based fluorescence analysis relative to glutamate; format: functional, cell-based
Target sequence in this assay (Q13255 19-1194 limits assumed): as above

[13] = Plasma clearance in Sprague-Dawley rat at 0.2 mg/kg, iv by LC-MS/MS analysis
[14] = Plasma concentration in Sprague-Dawley rat at 0.2 mg/kg, iv after 0.25 hrs by LC-MS/MS analysis
Plasma [15] = experiment: Fraction unbound in rat plasma; format: ADME, cell-free
[16] = target: T2, Metabotropic glutamate receptor 4 (Homo sapiens, UniProt Q14833); experiment: Positive allosteric modulation of human mGlu4 receptor assessed as potentiation of glutamate-induced calcium mobiliztion by cell based assay; format: functional; details: read-out: EC50
[17] = target: T2, Metabotropic glutamate receptor 4; experiment: Positive allosteric modulation of human mGlu4 receptor assessed as potentiation of glutamate-induced calcium mobiliztion by cell based assay relative to PHCCC
[18] = Ratio of drug level in brain to plasma of Sprague-Dawley rat at 0.2 mg/kg, iv after 0.25 hrs by LC-MS/MS analysis; details: read-out: BPR
[19] = Intrinsic clearance in human liver microsomes at 1 uM by LC-MS/MS analysis; format: ADME; details: read-out: CLH
Brain = experiment: Drug concentration in C57BL/6 mouse brain at 100 mg/kg, ip administered as single dose; format: ADME, organism-based; details: in vivo, read-out: Drug uptake
Cytochrome P450 2C9 = Cytochrome P450 2C9 (Homo sapiens, UniProt P11712); experiment: Inhibition of CYP2C9 in human liver microsomes by LC-MS/MS analysis; format: ADME
[20] = Mean residence time in Sprague-Dawley rat at 0.2 mg/kg, iv by LC-MS/MS analysis; details: in vivo
Plasma [21] = experiment: Metabolic stability in human plasma; format: ADME, cell-free; summary of the method: as §1
Cytochrome P450 2D6 = Cytochrome P450 2D6 (Homo sapiens, UniProt P10635); experiment: Inhibition of CYP2D6 in human liver microsomes by LC-MS/MS analysis; format: ADME
[22] = target: Metabotropic glutamate receptor 6 (Homo sapiens) (UniProt O15303); experiment: Positive allosteric modulation of mGlu6 receptor (unknown origin) assessed as potentiation of glutamate-induced response by cell-based assay; summary of the method: as §3
[23] = target: Metabotropic glutamate receptor 7 (Homo sapiens) (UniProt Q14831); experiment: Positive allosteric modulation of mGlu7 receptor (unknown origin) assessed as potentiation of glutamate-induced response by cell-based assay; summary of the method: as §3
Cytochrome P450 3A4 = Cytochrome P450 3A4 (Homo sapiens, UniProt P08684); experiment: Inhibition of CYP3A4 in human liver microsomes by LC-MS/MS analysis; format: ADME
[24] = target: T1, Metabotropic glutamate receptor 1; experiment: Positive allosteric modulation of human mGlu1 receptor in HEK293 cells assessed as potentiation of glutamate-induced calcium mobiliztion at 10 uM by Fluo-4AM dye based fluorescence analysis; format: functional, cell-based
Target sequence in this assay (Q13255 19-1194 limits assumed): as above

Cytochrome P450 1A2 = target: T3, Cytochrome P450 1A2 (Homo sapiens, UniProt P05177); experiment: Inhibition of CYP1A2 in human liver microsomes by LC-MS/MS analysis; format: ADME
T3 sequence (P05177 whole entry): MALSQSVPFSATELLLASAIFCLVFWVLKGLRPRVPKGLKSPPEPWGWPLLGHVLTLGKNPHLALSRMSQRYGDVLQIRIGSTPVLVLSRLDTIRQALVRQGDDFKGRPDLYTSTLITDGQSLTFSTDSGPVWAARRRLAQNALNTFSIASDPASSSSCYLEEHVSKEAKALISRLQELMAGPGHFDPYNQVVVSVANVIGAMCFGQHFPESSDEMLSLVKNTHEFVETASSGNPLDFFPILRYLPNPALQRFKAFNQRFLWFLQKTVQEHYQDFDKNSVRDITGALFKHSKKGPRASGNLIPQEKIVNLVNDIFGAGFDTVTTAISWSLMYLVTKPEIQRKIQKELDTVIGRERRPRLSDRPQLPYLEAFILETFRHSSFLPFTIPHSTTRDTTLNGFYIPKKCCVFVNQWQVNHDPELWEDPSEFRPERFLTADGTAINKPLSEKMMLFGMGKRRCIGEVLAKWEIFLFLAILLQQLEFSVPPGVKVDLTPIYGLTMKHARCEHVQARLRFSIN

Rattus norvegicus = experiment: Volume of distribution at steady state in Sprague-Dawley rat at 0.2 mg/kg, iv by LC-MS/MS analysis; details: in vivo
[25] = target: Metabotropic glutamate receptor 1 (Rattus norvegicus, UniProt P23385); experiment: Positive allosteric modulation of rat mGlu1 receptor assessed as potentiation of glutamate-induced calcium mobiliztion by cell based assay; format: functional
Summary of the method: (§4)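 Rat mGlu1 WT calcium mobilization concentration-response curves. EC50 and % Glu Max were derived from the curves.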

[26] = target: Metabotropic glutamate receptor 1 (Rattus norvegicus) (UniProt P23385); experiment: Positive allosteric modulation of rat mGlu1 receptor assessed as potentiation of glutamate-induced calcium mobiliztion by cell based assay relative to glutamate; format: functional; summary of the method: as §4
[27] = target: Metabotropic glutamate receptor 2 (Homo sapiens) (UniProt Q14416); experiment: Positive allosteric modulation of mGlu2 receptor (unknown origin) assessed as potentiation of glutamate-induced response by cell-based assay; summary of the method: as §3
[28] = target: Metabotropic glutamate receptor 8 (Homo sapiens) (UniProt O00222); experiment: Positive allosteric modulation of mGlu8 receptor (unknown origin) assessed as potentiation of glutamate-induced response by cell-based assay; summary of the method: as §3
Metabotropic glutamate receptor 8 (Homo sapiens), sequence (O00222 whole entry): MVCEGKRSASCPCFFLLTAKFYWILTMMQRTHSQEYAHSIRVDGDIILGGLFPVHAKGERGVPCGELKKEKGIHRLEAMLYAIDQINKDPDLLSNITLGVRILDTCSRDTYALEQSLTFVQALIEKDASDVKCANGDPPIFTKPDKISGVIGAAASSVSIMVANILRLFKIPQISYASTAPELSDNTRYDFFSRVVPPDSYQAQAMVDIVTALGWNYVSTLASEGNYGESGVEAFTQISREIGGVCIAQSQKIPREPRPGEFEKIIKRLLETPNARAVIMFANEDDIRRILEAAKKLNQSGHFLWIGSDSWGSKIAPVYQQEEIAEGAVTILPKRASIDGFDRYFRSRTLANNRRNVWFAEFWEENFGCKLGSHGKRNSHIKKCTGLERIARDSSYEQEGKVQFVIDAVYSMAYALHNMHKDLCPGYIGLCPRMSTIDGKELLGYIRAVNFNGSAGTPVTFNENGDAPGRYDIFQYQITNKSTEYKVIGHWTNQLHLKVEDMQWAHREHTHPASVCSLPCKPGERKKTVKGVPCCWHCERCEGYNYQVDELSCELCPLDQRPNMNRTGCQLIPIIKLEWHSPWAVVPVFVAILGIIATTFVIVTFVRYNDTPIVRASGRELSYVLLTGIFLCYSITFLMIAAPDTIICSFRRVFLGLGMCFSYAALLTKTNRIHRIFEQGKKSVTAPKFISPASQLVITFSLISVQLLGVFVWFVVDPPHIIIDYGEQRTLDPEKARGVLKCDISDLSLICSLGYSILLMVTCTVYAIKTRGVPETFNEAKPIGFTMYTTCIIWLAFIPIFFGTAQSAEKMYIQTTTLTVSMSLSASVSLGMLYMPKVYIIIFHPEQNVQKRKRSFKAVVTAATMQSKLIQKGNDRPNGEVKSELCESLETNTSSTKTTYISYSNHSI

T2 sequence (Q14833 whole entry): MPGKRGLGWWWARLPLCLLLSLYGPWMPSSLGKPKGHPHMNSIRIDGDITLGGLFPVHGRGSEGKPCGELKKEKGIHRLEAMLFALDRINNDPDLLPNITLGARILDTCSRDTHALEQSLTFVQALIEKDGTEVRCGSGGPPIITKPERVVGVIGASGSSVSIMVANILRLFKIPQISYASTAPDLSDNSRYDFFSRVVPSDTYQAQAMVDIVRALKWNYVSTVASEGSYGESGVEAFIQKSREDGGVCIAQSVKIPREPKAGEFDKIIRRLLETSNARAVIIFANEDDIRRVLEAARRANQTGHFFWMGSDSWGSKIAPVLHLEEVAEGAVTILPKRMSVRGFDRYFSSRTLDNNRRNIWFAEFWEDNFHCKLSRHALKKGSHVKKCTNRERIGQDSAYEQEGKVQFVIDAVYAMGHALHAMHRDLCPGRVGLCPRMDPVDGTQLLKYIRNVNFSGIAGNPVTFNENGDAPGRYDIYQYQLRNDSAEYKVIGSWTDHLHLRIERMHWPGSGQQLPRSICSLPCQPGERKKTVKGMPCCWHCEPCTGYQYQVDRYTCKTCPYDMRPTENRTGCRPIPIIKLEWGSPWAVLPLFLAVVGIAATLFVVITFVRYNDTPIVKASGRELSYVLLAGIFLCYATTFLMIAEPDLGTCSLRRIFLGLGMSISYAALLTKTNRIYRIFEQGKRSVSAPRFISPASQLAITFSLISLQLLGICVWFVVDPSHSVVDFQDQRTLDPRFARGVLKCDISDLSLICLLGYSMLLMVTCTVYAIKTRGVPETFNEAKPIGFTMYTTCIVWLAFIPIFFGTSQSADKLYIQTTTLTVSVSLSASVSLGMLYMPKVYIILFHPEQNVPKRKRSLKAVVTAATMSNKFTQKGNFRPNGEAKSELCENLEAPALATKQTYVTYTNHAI
Metabotropic glutamate receptor 2 (Homo sapiens), sequence (Q14416 19-872 limits assumed): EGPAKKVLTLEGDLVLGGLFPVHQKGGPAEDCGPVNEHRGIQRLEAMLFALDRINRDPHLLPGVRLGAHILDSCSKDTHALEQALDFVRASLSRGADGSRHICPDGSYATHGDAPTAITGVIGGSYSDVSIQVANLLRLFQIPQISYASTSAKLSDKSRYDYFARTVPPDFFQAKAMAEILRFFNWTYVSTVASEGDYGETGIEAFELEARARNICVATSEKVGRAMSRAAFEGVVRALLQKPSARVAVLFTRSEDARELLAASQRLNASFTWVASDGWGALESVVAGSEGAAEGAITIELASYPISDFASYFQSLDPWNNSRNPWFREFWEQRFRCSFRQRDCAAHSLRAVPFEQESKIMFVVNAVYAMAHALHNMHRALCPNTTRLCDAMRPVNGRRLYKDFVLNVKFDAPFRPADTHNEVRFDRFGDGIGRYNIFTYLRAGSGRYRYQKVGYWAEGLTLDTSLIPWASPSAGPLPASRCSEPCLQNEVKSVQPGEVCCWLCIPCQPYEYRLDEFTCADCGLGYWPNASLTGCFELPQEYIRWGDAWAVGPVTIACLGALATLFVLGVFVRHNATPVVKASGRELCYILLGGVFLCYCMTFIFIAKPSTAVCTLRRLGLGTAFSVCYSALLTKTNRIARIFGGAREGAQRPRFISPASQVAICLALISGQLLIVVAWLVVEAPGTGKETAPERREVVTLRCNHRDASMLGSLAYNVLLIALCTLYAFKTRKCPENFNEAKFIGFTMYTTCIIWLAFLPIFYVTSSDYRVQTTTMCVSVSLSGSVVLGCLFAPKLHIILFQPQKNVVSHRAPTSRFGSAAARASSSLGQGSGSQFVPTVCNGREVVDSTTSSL
Metabotropic glutamate receptor 5 (Homo sapiens), sequence (P41594 21-1212 limits assumed): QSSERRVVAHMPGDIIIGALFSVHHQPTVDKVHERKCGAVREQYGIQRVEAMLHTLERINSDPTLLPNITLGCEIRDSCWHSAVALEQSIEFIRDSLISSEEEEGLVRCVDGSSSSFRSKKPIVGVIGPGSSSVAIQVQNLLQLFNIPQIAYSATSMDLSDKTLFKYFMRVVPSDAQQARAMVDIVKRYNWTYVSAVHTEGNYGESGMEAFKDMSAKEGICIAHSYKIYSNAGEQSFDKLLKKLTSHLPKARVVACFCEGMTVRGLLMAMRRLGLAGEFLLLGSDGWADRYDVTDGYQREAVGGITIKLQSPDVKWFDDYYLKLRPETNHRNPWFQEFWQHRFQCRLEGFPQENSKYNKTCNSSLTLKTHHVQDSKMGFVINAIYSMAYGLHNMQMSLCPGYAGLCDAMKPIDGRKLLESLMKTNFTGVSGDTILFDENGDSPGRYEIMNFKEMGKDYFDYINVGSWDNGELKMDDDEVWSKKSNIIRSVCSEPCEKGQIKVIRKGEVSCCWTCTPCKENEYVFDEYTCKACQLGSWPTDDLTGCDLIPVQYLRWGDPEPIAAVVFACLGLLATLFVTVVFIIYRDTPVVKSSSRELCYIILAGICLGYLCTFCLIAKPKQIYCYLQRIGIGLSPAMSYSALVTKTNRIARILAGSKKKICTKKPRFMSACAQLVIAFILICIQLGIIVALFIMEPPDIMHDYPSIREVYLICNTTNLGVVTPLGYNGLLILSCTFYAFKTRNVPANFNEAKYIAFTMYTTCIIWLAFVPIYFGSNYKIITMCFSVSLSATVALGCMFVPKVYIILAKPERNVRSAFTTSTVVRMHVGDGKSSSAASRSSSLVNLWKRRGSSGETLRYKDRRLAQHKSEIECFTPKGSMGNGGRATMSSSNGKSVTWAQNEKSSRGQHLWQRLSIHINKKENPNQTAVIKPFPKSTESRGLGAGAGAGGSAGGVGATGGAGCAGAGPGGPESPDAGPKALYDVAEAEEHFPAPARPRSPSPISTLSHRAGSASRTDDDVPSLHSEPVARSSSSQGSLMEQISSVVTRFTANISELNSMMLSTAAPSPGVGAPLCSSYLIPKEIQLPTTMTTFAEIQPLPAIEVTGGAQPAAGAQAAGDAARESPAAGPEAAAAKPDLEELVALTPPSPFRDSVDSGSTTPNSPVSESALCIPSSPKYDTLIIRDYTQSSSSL

SMILES: N[C@H](C(=O)O)c1cc(O)cc(O)c1
- Activity (Hippocampus): 13.8 Hz

- Drug metabolism (Plasma [1]): metabolite_detected
- Drug metabolism (Plasma [2]): metabolite_detected
SMILES: Cc1ccoc1C(=O)Nc1ccc(NC(=O)c2ccc(Cl)cc2C(=O)O)c(Cl)c1

SMILES: C[C@@H](NC(=O)c1ccc(C#Cc2cccc(F)c2)cn1)C(C)(C)O
- Activity (Mus musculus [3]): Toxic
- Activity (Mus musculus [4]): Toxic

- fold change (FC) [5]: < 2
- half-life [6]: 5.38 min
- concentration at 0.25 h [7]: 35.2 ng/mL
- Activity [8]: < 20%
- EC50 [9]: 0.0988 µM
- fold change (FC) [10]: < 2
- %max [12]: 94%
- clearance [13]: 382 mL/min/kg
- concentration at 0.25 h [14]: 12.5 ng/mL
- Fu (Plasma [15]): 0.03
- EC50 [16]: > 10 µM
- %max [17]: 18%
- Kp at 0.25 h [18]: 2.81
- CLint scaled at 1 µM [19]: 167 mL/min/kg
- concentration (Brain): 2520 nM
- IC50 (Cytochrome P450 2C9): > 30 µM
- MRT [20]: 7.85 min
- Stability (Plasma [21]): Unstable
- IC50 (Cytochrome P450 2D6): > 30 µM
- fold change (FC) [22]: < 2
- fold change (FC) [23]: < 2
- IC50 (Cytochrome P450 3A4): > 30 µM
- fold change (FC) [24]: 10.9
- IC50 (Cytochrome P450 1A2): > 30 µM
- Vdss (Rattus norvegicus): 3 L/kg
- EC50 [25]: 0.113 µM
- %max [26]: 115%
- fold change (FC) [27]: < 2
- fold change (FC) [28]: < 2
SMILES: Cc1ccoc1C(=O)Nc1ccc(N2C(=O)c3ccncc3C2=O)c(Cl)c1
- Activity (Mus musculus [11]): Non-toxic

- Drug metabolism (Plasma [1]): metabolite_detected
- Drug metabolism (Plasma [2]): metabolite_detected
SMILES: Cc1ccoc1C(=O)Nc1ccc(NC(=O)c2cc(Cl)ccc2C(=O)O)c(Cl)c1
